Source: ChEMBL document CHEMBL1125014, “Synthesis and structure-activity relationships of new 9-N-alkyl derivatives of 9(S)-erythromycylamine” (1990)
Values after ≈ are worked out from the molar mass of the structure shown.

Tests used:
Type in all cases: functional
[1] = test system: Staphylococcus epidermidis; test: microbe, parasite or virus in culture
Streptococcus pyogenes [2] = test: MIC value measured against streptococcus pyogenes C203
Streptococcus pneumoniae [3] = test: MIC value measured against streptococcus pneumoniae Park1
Enterococcus faecalis [4] = test: MIC value was measured against streptococcus faecalis.
Staphylococcus aureus [5] = test: MIC value measured against staphylococcus aureus X1
Haemophilus influenzae [6] = test: MIC value was measured against haemophilus influenzae CL
Streptococcus pyogenes [7] = test: Effective dose against mice infected with streptococcus pyogenes after peroral administration (in vivo); conditions: in Mus musculus, po
Streptococcus pneumoniae [8] = test: Effective dose against mice infected with streptococcus pneumoniae after peroral administration (in vivo); conditions: in Mus musculus, po
Enterococcus faecalis [9] = test: MIC value was measured against streptococcus faecalis X66
In short: (§1)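 Susceptibility determined by standard agar-dilution method against a panel of bacterial strains.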

Streptococcus pneumoniae [10] = test: MIC value was measured against streptococcus pneumoniae park1
In short: as §1

Staphylococcus aureus [11] = test: Effective dose against mice infected with Staphylococcus aureus after peroral administration (in vivo); conditions: in Mus musculus, po
Haemophilus influenzae [12] = test: MIC value was measured against haemophilus influenzae.
In short: as §1

Mus musculus [13] = test: ED50 value was measured by po administration against streptococcus pneumoniae infection in mice (in vivo, in experiment 1)
In short: (§2)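 Infected mice were dosed orally or subcutaneously at 1 and 5 h postinfection, 0.25 mL of antibiotic solution in 10% aqueous ethanol per dose. Tartaric acid was added where needed for solubility. Several dose concentrations were tested to give the ED50.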

Mus musculus [14] = test: ED50 value was measured by sc administration against streptococcus pyogenes infection in mice (in vivo, in experiment 2)
In short: as §2

Mus musculus [15] = test: ED50 value was measured by po administration against streptococcus pyogenes infection in mice (in vivo, in experiment 1)
In short: as §2

Mus musculus [16] = test: ED50 value was measured by sc administration against staphylococcus aureus infection in mice (in vivo, in experiment 2)
In short: as §2

Mus musculus [17] = test: ED50 value was measured by sc administration against streptococcus pneumoniae infection in mice (in vivo, in experiment 2)
In short: as §2

Mus musculus [18] = test: ED50 value was measured by po administration against staphylococcus aureus infection in mice (in vivo, in experiment 1)
In short: as §2

Mus musculus [19] = test: ED50 value was measured by po administration against streptococcus pyogenes infection in mice (in vivo, in experiment 2)
In short: as §2

Mus musculus [20] = test: ED50 value was measured by sc administration against streptococcus pneumoniae infection in mice (in vivo, in experiment 1)
In short: as §2

Mus musculus [21] = test: ED50 value was measured by po administration against streptococcus pneumoniae infection in mice (in vivo, in experiment 2)
In short: as §2

Mus musculus [22] = test: ED50 value was measured by po administration against staphylococcus aureus infection in mice (in vivo, in experiment 2)
In short: as §2

Mus musculus [23] = test: ED50 value was measured by sc administration against streptococcus pyogenes infection in mice (in vivo, in experiment 1)
In short: as §2

Mus musculus [24] = test: ED50 value was measured by sc administration against staphylococcus aureus infection in mice (in vivo, in experiment 1)
In short: as §2

Mus musculus [25] = species: Mus musculus; test: ED50 value was measured against streptococcus pyogenes infection in mice.
In short: as §2

Row | Compound | MIC [1] [µg/mL] | MIC (Streptococcus pyogenes [2]) [µg/mL] | MIC (Streptococcus pneumoniae [3]) [µg/mL] | MIC (Enterococcus faecalis [4]) [µg/mL] | MIC (Staphylococcus aureus [5]) [µg/mL] | MIC (Haemophilus influenzae [6]) [µg/mL] | MIC (Enterococcus faecalis [9]) [µg/mL] | MIC (Haemophilus influenzae [12]) [µg/mL] | ED50 (Streptococcus pyogenes [7]) [mg/kg] | ED50 (Streptococcus pneumoniae [8]) [mg/kg] | ED50 (Staphylococcus aureus [11]) [mg/kg] | also measured
1 | CC[C@H]1OC(=O)[C@H](C)[C@@H](OC2CC(C)(OC)C(O)C(C)O2)[C@H](C)[C@@H](OC2OC(C)CC(N(C)C)C2O)[C@](C)(O)C[C@@H](C)[C@H](NCC#Cc2ccccc2)[C@H](C)[C@@H](O)[C@]1(C)O (some centres not stated) | 0.5 (≈ 0.589 µM) | 0.008 (≈ 0.00942 µM) |  |  | 1 (≈ 1.18 µM) | 4 (≈ 4.71 µM) | 0.25 (≈ 0.294 µM) |  | 27 | 34 | > 50 | MIC (Streptococcus pneumoniae [10]): 0.008 µg/mL (≈ 0.00942 µM)
2 | CC[C@H]1OC(=O)[C@H](C)[C@@H](OC2CC(C)(OC)C(O)C(C)O2)[C@H](C)[C@@H](OC2OC(C)CC(N(C)C)C2O)[C@](C)(O)C[C@@H](C)[C@H](NCCOC)[C@H](C)[C@@H](O)[C@]1(C)O (some centres not stated) | 0.25 (≈ 0.315 µM) | 0.12 (≈ 0.151 µM) | 0.015 (≈ 0.0189 µM) |  | 0.5 (≈ 0.63 µM) | 1 (≈ 1.26 µM) |  | 1 (≈ 1.26 µM) | 16 | 19 | 35 | ED50 (Mus musculus [13]): 25 mg/kg; ED50 (Mus musculus [14]): 2.1 mg/kg; ED50 (Mus musculus [15]): 16 mg/kg; ED50 (Mus musculus [16]): 2.5 mg/kg; ED50 (Mus musculus [17]): 3.3 mg/kg; ED50 (Mus musculus [18]): 44 mg/kg; ED50 (Mus musculus [19]): 16 mg/kg; ED50 (Mus musculus [20]): 2 mg/kg; ED50 (Mus musculus [21]): 19 mg/kg; ED50 (Mus musculus [22]): 35 mg/kg; ED50 (Mus musculus [23]): 1.7 mg/kg; ED50 (Mus musculus [24]): 2 mg/kg
3 | CC[C@H]1OC(=O)[C@H](C)[C@@H](OC2CC(C)(OC)C(O)C(C)O2)[C@H](C)[C@@H](OC2OC(C)CC(N(C)C)C2O)[C@](C)(O)C[C@@H](C)[C@H](NCCCCN)[C@H](C)[C@@H](O)[C@]1(C)O (some centres not stated) | 4 (≈ 4.96 µM) | 0.12 (≈ 0.149 µM) | 4 (≈ 4.96 µM) | 8 (≈ 9.92 µM) | 4 (≈ 4.96 µM) | 64 (≈ 79.4 µM) |  |  |  |  |  | 
4 | CC[C@H]1OC(=O)[C@H](C)[C@@H](OC2CC(C)(OC)C(O)C(C)O2)[C@H](C)[C@@H](OC2OC(C)CC(N(C)C)C2O)[C@](C)(O)C[C@@H](C)/C(=N\O)[C@H](C)[C@@H](O)[C@H]1C (some centres not stated) | 0.25 (≈ 0.341 µM) | 0.015 (≈ 0.0205 µM) | 0.008 (≈ 0.0109 µM) | 1 (≈ 1.36 µM) | 0.5 (≈ 0.682 µM) | 1 (≈ 1.36 µM) |  |  |  |  |  | 
5 | CC[C@H]1OC(=O)[C@H](C)[C@@H](OC2CC(C)(OC)C(O)C(C)O2)[C@H](C)[C@@H](OC2OC(C)CC(N(C)C)C2O)[C@](C)(O)C[C@@H](C)[C@H](NCCC2=C(C)CCCC2(C)C)[C@H](C)[C@@H](O)[C@]1(C)O (some centres not stated) | 1 (≈ 1.13 µM) | 0.5 (≈ 0.565 µM) |  |  | 1 (≈ 1.13 µM) | 4 (≈ 4.52 µM) | 0.12 (≈ 0.136 µM) |  | > 50 | > 50 | > 50 | 

Continued by falling MIC [1], values first:

Row | MIC [1] [µg/mL] | MIC (Streptococcus pyogenes [2]) [µg/mL] | MIC (Streptococcus pneumoniae [3]) [µg/mL] | MIC (Enterococcus faecalis [4]) [µg/mL] | MIC (Staphylococcus aureus [5]) [µg/mL] | MIC (Haemophilus influenzae [6]) [µg/mL] | MIC (Enterococcus faecalis [9]) [µg/mL] | MIC (Haemophilus influenzae [12]) [µg/mL] | Compound | ED50 (Streptococcus pyogenes [7]) [mg/kg] | ED50 (Streptococcus pneumoniae [8]) [mg/kg] | ED50 (Staphylococcus aureus [11]) [mg/kg] | also measured
6 | 8 (≈ 9.01 µM) | 0.5 (≈ 0.563 µM) |  |  | 8 (≈ 9.01 µM) | 8 (≈ 9.01 µM) | 2 (≈ 2.25 µM) |  | CC[C@H]1OC(=O)[C@H](C)[C@@H](OC2CC(C)(OC)C(O)C(C)O2)[C@H](C)[C@@H](OC2OC(C)CC(N(C)C)C2O)[C@](C)(O)C[C@@H](C)[C@H]2[C@H](C)[C@@H](OCN2C(C)CCCN(CC)CC)[C@]1(C)O (some centres not stated) |  |  |  | MIC (Streptococcus pneumoniae [10]): 0.5 µg/mL (≈ 0.563 µM)
7 | 0.5 (≈ 0.607 µM) | 0.015 (≈ 0.0182 µM) | 0.015 (≈ 0.0182 µM) |  |  | 4 (≈ 4.86 µM) |  | 4 (≈ 4.86 µM) | CC[C@H]1OC(=O)[C@H](C)[C@@H](OC2CC(C)(OC)C(O)C(C)O2)[C@H](C)[C@@H](OC2OC(C)CC(N(C)C)C2O)[C@](C)(O)C[C@@H](C)[C@H](NCCCSC)[C@H](C)[C@@H](O)[C@]1(C)O (some centres not stated) |  | 18 | 50 | ED50 (Mus musculus [25]): 7 mg/kg
8 | 0.5 (≈ 0.612 µM) | 0.06 (≈ 0.0734 µM) | 0.03 (≈ 0.0367 µM) | 0.25 (≈ 0.306 µM) | 0.5 (≈ 0.612 µM) | 4 (≈ 4.9 µM) |  |  | CC[C@H]1OC(=O)[C@H](C)[C@@H](OC2CC(C)(OC)C(O)C(C)O2)[C@H](C)[C@@H](OC2OC(C)CC(N(C)C)C2O)[C@](C)(O)C[C@@H](C)[C@H](NC2CCCCC2)[C@H](C)[C@@H](O)[C@]1(C)O (some centres not stated) |  |  |  | 
9 | 0.12 (≈ 0.137 µM) | 0.008 (≈ 0.00916 µM) |  | 0.25 (≈ 0.286 µM) | 0.25 (≈ 0.286 µM) | 2 (≈ 2.29 µM) |  | 2 (≈ 2.29 µM) | CCCCC/C=C\CCCN[C@@H]1[C@H](C)[C@@H](O)[C@](C)(O)[C@@H](CC)OC(=O)[C@H](C)[C@@H](OC2CC(C)(OC)C(O)C(C)O2)[C@H](C)[C@@H](OC2OC(C)CC(N(C)C)C2O)[C@](C)(O)C[C@H]1C (some centres not stated) |  |  |  | 
10 | 0.06 (≈ 0.0801 µM) | 0.008 (≈ 0.0107 µM) | 0.008 (≈ 0.0107 µM) | 0.06 (≈ 0.0801 µM) | 0.25 (≈ 0.334 µM) | 0.5 (≈ 0.668 µM) |  |  | CC[C@H]1OC(=O)[C@H](C)[C@@H](OC2CC(C)(OC)C(O)C(C)O2)[C@H](C)[C@@H](OC2OC(C)CC(N(C)C)C2O)[C@](C)(O)C[C@@H](C)/C(=N\O)[C@H](C)[C@@H](O)[C@]1(C)O (some centres not stated) |  |  |  | 
